# Laboratory results published in ChEMBL document CHEMBL1143257, “Structure-activity relationships of novel HIV-1 protease inhibitors containing the 3-amino-2-chlorobenzoyl-allophenylnorstatine structure” (Bioorg Med Chem, 2008).
# Experiments:
# [1] = Metabolic stability in human liver microsomes assessed as compound remaining at 5 uM in presence of NADPH by RP-HPLC; type: ADME, Microsome; settings: read-out: Stability
# In short: (§1)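 Test drug at 5 µM incubated with liver microsomes (0.5 mg/ml) plus cofactor (1 mM NADPH or 5 mM UDPGA) at 37 °C for 30 min. Residual drug measured by RP-HPLC. Values are the mean percent remaining of duplicates.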
# [2] = Metabolic stability in human liver microsomes assessed as compound remaining at 5 uM in presence of UDPGA by RP-HPLC; type: ADME, Microsome; settings: read-out: Stability; in short: as §1
# [3] = test system: Human immunodeficiency virus 1; assay: Antiviral activity against HIV1 3B in presence of 50% human serum; type: functional, organism-based; settings: Human immunodeficiency virus 1, 3B
# [4] = target: Protease (Human immunodeficiency virus 1, UniProt Q9YQ12); assay: Inhibition of HIV1 protease
# Sequence of Protease (Q9YQ12 whole entry): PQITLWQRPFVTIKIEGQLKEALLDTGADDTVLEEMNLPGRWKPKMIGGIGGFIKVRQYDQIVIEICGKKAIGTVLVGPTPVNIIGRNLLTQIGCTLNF
# [5] = test system: Human immunodeficiency virus 1; assay: Antiviral activity against HIV1 3B; type: functional, organism-based; settings: Human immunodeficiency virus 1, 3B
# [6] = test system: Human immunodeficiency virus 1; assay: Ratio of EC50 for HIV1 mutant strain 5 to EC50 for wild type HIV1; type: functional
# [7] = test system: Human immunodeficiency virus 1; assay: Antiviral activity against HIV1 mutant strain 7; type: functional, organism-based
# In short: (§2)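 PhenoSense phenotypic assay. Strain 7 protease mutations include T4A, L10I, K20R, L23I, L33F, E35D, M36I, K43T, M46L. EC50 in µM. Fold change is versus the wild-type EC50.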
# [8] = test system: Human immunodeficiency virus 1; assay: Antiviral activity against HIV1 mutant strain 1; type: functional, organism-based
# In short: (§3)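 PhenoSense phenotypic susceptibility assay on multi-drug-resistant clinical HIV-1 protease variant strains, run in parallel with a wild-type reference. EC50 read in µM. Fold change is mutant EC50 divided by wild-type EC50.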
# [9] = test system: Human immunodeficiency virus 1; assay: Ratio of EC50 for HIV1 mutant strain 7 to EC50 for wild type HIV1; type: functional; in short: as §2
# [10] = test system: Human immunodeficiency virus 1; assay: Ratio of EC50 for HIV1 mutant strain 1 to EC50 for wild type HIV1; type: functional; in short: as §3
# [11] = test system: Human immunodeficiency virus 1; assay: Ratio of EC50 for HIV1 mutant strain 2 to EC50 for wild type HIV1; type: functional
# In short: (§4)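 PhenoSense phenotypic assay. Strain 2 protease carries L10I, G16A, K45V, F53L, I54V, K55N, D60E, L63P, A71V, I72K, V77I, V82F, I84V, L90M, I93L. EC50 in µM. Fold change is versus the wild-type EC50.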
# [12] = test system: Human immunodeficiency virus 1; assay: Antiviral activity against wild type HIV1; type: functional, organism-based
# [13] = test system: Human immunodeficiency virus 1; assay: Antiviral activity against HIV1 mutant strain 3; type: functional, organism-based
# [14] = test system: Human immunodeficiency virus 1; assay: Antiviral activity against HIV1 mutant strain 4; type: functional, organism-based
# [15] = test system: Human immunodeficiency virus 1; assay: Antiviral activity against HIV1 mutant strain 5; type: functional, organism-based
# [16] = test system: Human immunodeficiency virus 1; assay: Ratio of EC50 for HIV1 mutant strain 6 to EC50 for wild type HIV1; type: functional
# [17] = test system: Human immunodeficiency virus 1; assay: Antiviral activity against HIV1 mutant strain 2; type: functional, organism-based; in short: as §4
# [18] = test system: Human immunodeficiency virus 1; assay: Ratio of EC50 for HIV1 mutant strain 3 to EC50 for wild type HIV1; type: functional
# [19] = test system: Human immunodeficiency virus 1; assay: Ratio of EC50 for HIV1 mutant strain 4 to EC50 for wild type HIV1; type: functional
# [20] = test system: Human immunodeficiency virus 1; assay: Antiviral activity against HIV1 mutant strain 6; type: functional, organism-based
# [21] = Tmax in Beagle dog at 15 mg/kg, po; type: ADME, organism-based, Canis lupus familiaris; design: dose 15 mg/kg, route oral; settings: in vivo
# [22] = AUC in Beagle dog at 15 mg/kg, po; type: ADME, organism-based, Canis lupus familiaris; design: dose 15 mg/kg, route oral; settings: plasma
# [23] = test system: Liver; assay: Metabolic stability in dog liver microsomes assessed as compound remaining in presence of NADPH by RP-HPLC; type: ADME, Canis lupus familiaris, Microsome; in short: as §1
# [24] = test system: Liver; assay: Metabolic stability in dog liver microsomes assessed as compound remaining in presence of UDPGA by RP-HPLC; type: ADME, Canis lupus familiaris, Microsome; in short: as §1
# [25] = Oral bioavailability in Beagle dog at 15 mg/kg; type: ADME, organism-based, Canis lupus familiaris; settings: in vivo
# [26] = Cmax in Beagle dog at 15 mg/kg, po; type: ADME, organism-based, Canis lupus familiaris; design: dose 15 mg/kg, route oral; settings: in vivo
# [27] = Plasma concentration in Beagle dog at 15 mg/kg, po after 12 hrs; type: ADME, organism-based, Canis lupus familiaris; design: dose 15 mg/kg, route oral
# [28] = Plasma clearance in Beagle dog at 15 mg/kg, iv; type: ADME, organism-based, Canis lupus familiaris; design: dose 15 mg/kg, route intravenous
# [29] = Volume of distribution at steady state in Beagle dog at 15 mg/kg, iv; type: ADME, organism-based, Canis lupus familiaris; design: dose 15 mg/kg, route intravenous; settings: in vivo, read-out: Vdss
SMILES,remaining at 5 µM [1] [%],remaining at 5 µM [2] [%],EC50 [3] [nM],Ki [4] [nM],EC50 [5] [nM],EC50 [7] [nM],EC50 [8] [nM],EC50 [12] [nM],EC50 [13] [nM],EC50 [14] [nM],EC50 [15] [nM],EC50 [17] [nM],EC50 [20] [nM],other results
Cc1ccccc1CNC(=O)[C@H]1N(C(=O)[C@@H](O)[C@H](Cc2ccc3c(c2)OCO3)NC(=O)c2cccc(N)c2Cl)CSC1(C)C,74,> 95,77,0.163,20,,,,,,,,,
Cc1c(O)cccc1C(=O)N[C@@H](CSc1ccccc1)[C@H](O)CN1C[C@H]2CCCC[C@H]2C[C@H]1C(=O)NC(C)(C)C,,,293,0.931,19,515,452,5.4,413,> 1500,776,346,> 1500,Ratio EC50 [6]: 141; Ratio EC50 [9]: 94; Ratio EC50 [10]: 82; Ratio EC50 [11]: 64; Ratio EC50 [16]: >273; Ratio EC50 [18]: 75; Ratio EC50 [19]: >273
CC(C)CN(C[C@@H](O)[C@H](Cc1ccccc1)NC(=O)O[C@H]1CCOC1)S(=O)(=O)c1ccc(N)cc1,,,95,0.359,16,165,98,14,143,51,615,350,432,Ratio EC50 [6]: 43; Ratio EC50 [9]: 12; Ratio EC50 [10]: 7; Ratio EC50 [11]: 25; Ratio EC50 [16]: 30; Ratio EC50 [18]: 10; Ratio EC50 [19]: 4
CCOc1ccc(C[C@H](NC(=O)c2cccc(N)c2Cl)[C@H](O)C(=O)N2CSC(C)(C)[C@H]2C(=O)NCc2c(C)cccc2C)cc1,54,> 95,66,0.152,20,,,,,,,,,
CC(C)c1nc(CN(C)C(=O)N[C@H](C(=O)N[C@@H](Cc2ccccc2)C[C@H](O)[C@H](Cc2ccccc2)NC(=O)OCc2cncs2)C(C)C)cs1 [RITONAVIR],,,41,,2,> 3000,1730,16,> 3000,1000,> 3000,> 3000,> 3000,
Cc1cccc(C)c1CNC(=O)[C@H]1N(C(=O)[C@@H](O)[C@H](Cc2ccc3c(c2)OCO3)NC(=O)c2cccc(N)c2Cl)CSC1(C)C,53,> 95,20,0.07,17,,,,,,,,,
COc1ccc(C[C@H](NC(=O)c2cccc(N)c2Cl)[C@H](O)C(=O)N2CSC(C)(C)[C@H]2C(=O)NCc2c(C)cccc2C)cc1,58,> 95,14,0.138,24,,,,,,,,,
Cc1ccccc1CNC(=O)[C@H]1N(C(=O)[C@@H](O)[C@H](Cc2ccccc2)NC(=O)c2cccc(N)c2Cl)CSC1(C)C,46,> 95,165,0.353,77,,,,,,,,,
COc1ccc(C[C@H](NC(=O)c2cccc(N)c2Cl)[C@H](O)C(=O)N2CSC(C)(C)[C@H]2C(=O)NCc2ccccc2C)cc1,60,> 95,88,0.311,18,,,,,,,,,
CCOc1ccc(C[C@H](NC(=O)c2cccc(N)c2Cl)[C@H](O)C(=O)N2CSC(C)(C)[C@H]2C(=O)NCc2ccccc2C)cc1,65,89,35,0.31,6,,,,,,,,,
COc1ccc(C[C@H](NC(=O)c2cccc(N)c2Cl)[C@H](O)C(=O)N2CCC(C)(C)[C@H]2C(=O)NCc2c(C)cccc2C)cc1,63,> 95,80,0.804,40,,,,,,,,,
CCOc1ccc(C[C@H](NC(=O)c2cccc(N)c2Cl)[C@H](O)C(=O)N2CCC(C)(C)[C@H]2C(=O)NCc2c(C)cccc2C)cc1,53,> 95,270,0.861,63,,,,,,,,,
COc1cccc(C[C@H](NC(=O)c2cccc(N)c2Cl)[C@H](O)C(=O)N2CCC(C)(C)[C@H]2C(=O)NCc2c(C)cccc2C)c1,83,> 95,87,0.75,36,,,,,,,,,Tmax [21]: 1 h; AUC [22]: 36.7 µM·h; Stability [23]: 69%; Stability [24]: > 95%; bioavailability [25]: 146%; Cmax [26]: 5000 nM; concentration at 12 h [27]: 710 nM; clearance [28]: 16.7 mL/min/kg; Vd [29]: 1.9 L/kg
CC(C)(C)NC(=O)[C@@H]1C[C@@H]2CCCC[C@@H]2CN1C[C@@H](O)[C@H](Cc1ccccc1)NC(=O)[C@H](CC(N)=O)NC(=O)c1ccc2ccccc2n1,,,50,,7,141,> 500,1.9,> 500,> 500,> 500,97,158,
CC(C)(C)NC(=O)[C@@H]1CN(Cc2cccnc2)CCN1C[C@@H](O)C[C@@H](Cc1ccccc1)C(=O)N[C@H]1c2ccccc2C[C@H]1O,,,87,,23,145,401,7.6,753,113,> 1500,464,819,
COc1cccc(C[C@H](NC(=O)c2cccc(N)c2Cl)[C@H](O)C(=O)N2CSC(C)(C)[C@H]2C(=O)NCc2ccccc2C)c1,66,93,138,0.255,21,,,,,,,,,
